Results collected from several papers.
Lines come from different studies, so protocols differ.
BCL2L1: Bcl-2-like protein 1 (BCL2L1, Homo sapiens, UniProt Q07817)
PPO3: PPO3 (Agaricus bisporus, UniProt C7FF04)
CNR1: Cannabinoid receptor 1 (CNR1, Homo sapiens, UniProt P21554)

| Compound | target | assay | conditions | quantity | value |
| --- | --- | --- | --- | --- | --- |
| CC1(C)CCC(c2ccc(Cl)cc2)=C(CN2CCN(c3ccc(C(=O)NS(=O)(=O)c4ccc(N[C@H](CCN(CCOCCOCCOCCNc5cccc6c5C(=O)N(C5CCC(=O)NC5=O)C6=O)C5CC5)CSc5ccccc5)c(S(=O)(=O)C(F)(F)F)c4)cc3)CC2)C1 (some centres unmarked) | BCL2L1 | ligand displacement, AlphaScreen |  | Ki | 8.75 nM |
| O=C(CSc1nc2ccccc2cc1C=Nn1c(S)nnc1-c1ccccc1)Nc1ccc(Cl)cc1Cl | PPO3 | enzyme activity, inhibitor |  | IC50 | > 50000 nM |
| C[C@H](NC(=O)CNC(=O)c1cccc(Cl)c1)c1ccccc1 | Probable G-protein coupled receptor 139 (GPR139, Homo sapiens, UniProt Q6DWJ6) | ligand displacement, radioligand | cell membranes | Ki | 66 nM |
| O=c1c(NCCc2ccc(Cl)cc2)c(Nc2ccc(Cl)cc2)c1=O | CNR1 | calcium signal, antagonist, fluorescence |  | IC50 | 214 nM |
| CN(C)C(=O)c1cc2cnc(Nc3ccc(C(=O)NCCCCCCOc4cccc5c4C(=O)N(C4CCC(=O)NC4=O)C5=O)cc3)nc2n1C1CCCC1 (centres unmarked) | Aurora kinase B (AURKB, Homo sapiens, UniProt Q96GD4) | binding, competition with immobilised ligand |  | Kd | 160 nM |
| Cc1ccccc1-c1cc(=O)oc2cc(OC(C)C(=O)N(C)C)ccc12 (centres unmarked) | DNA-directed RNA polymerase, mitochondrial (POLRMT, Homo sapiens, UniProt O00411) | enzyme activity, inhibitor |  | IC50 | 22.2 nM |
| Cc1ncsc1-c1ccc([C@H](C)NC(=O)[C@@H]2C[C@@H](O)CN2C(=O)[C@@H](NC(=O)CCCCCCCS(=O)(=O)NC(=O)c2nc(N3CCc4cccc(C(=O)Nc5nc6ccccc6s5)c4C3)ccc2-c2cc(C#N)n(CC34CC5CC(CC(C5)C3)C4)c2C)C(C)(C)C)cc1 | BCL2L1 | ligand displacement, AlphaScreen |  | Ki | 6.1 nM |
| CCCC[C@@H](NC(=O)[C@@H](Cc1cn(C(=O)OC)c2ccccc12)NC(=O)[C@H](CC(C)(C)C)NC(=O)N1[C@H](C)CCC[C@@H]1C)C(=O)O | Endothelin-1 receptor (EDNRA, Homo sapiens, UniProt P25101) | ligand displacement, radioligand | cell membranes | IC50 | 443 nM |
| Cc1c(-c2ccc(N3CCc4cccc(C(=O)Nc5nc6ccccc6s5)c4C3)nc2C(=O)NCCCCNc2cccc3c2C(=O)N(C2CCC(=O)NC2=O)C3=O)cnn1CC12CC3CC(CC(C3)C1)C2 (centres unmarked) | BCL2L1 | ligand displacement, AlphaScreen |  | Ki | 1.49 nM |
| CCc1ccc(Cn2nnc3c4ccc(F)cc4c(=O)[nH]c32)cc1 | Poly [ADP-ribose] polymerase 1 (PARP1, Homo sapiens, UniProt P09874) | enzyme activity, inhibitor, fluorescence |  | IC50 | > 10000 nM |
| O=c1[nH]c(=O)c(Cc2cccc(C(F)(F)F)c2)c([C@H]2CC[C@H](c3ccccc3)CC2)[nH]1 | UDP-glucuronosyltransferase 1A3 (UGT1A3, Homo sapiens, UniProt P35503) | enzyme activity, inhibitor |  | IC50 | > 20000 nM |
| O=C(O)c1cc(-c2ccc(-n3ccnn3)cc2)c2ccc(-c3ccc(C(F)(F)F)cc3)cc2c1 | Sigma non-opioid intracellular receptor 1 (SIGMAR1, Homo sapiens, UniProt Q99720) | cell-free assay, radioligand |  | Ki | 3900 nM |
| O=c1c(NCCc2ccc(Cl)cc2Cl)c(Nc2ccc(Cl)cc2)c1=O | CNR1 | calcium signal, antagonist, fluorescence |  | IC50 | > 10000 nM |
| NC(=O)c1nnn(Cc2cc(Cl)c(C(=O)c3ccc(Cl)cc3)c(Cl)c2)c1N | CNR1 | cAMP, antagonist |  | IC50 | 1550 nM |
| CN(C)C/C=C/C(=O)Nc1cccc(C(=O)Nc2ccc(Nc3nccc(-c4cccnc4)n3)cc2)c1 | Serine/threonine-protein kinase Nek3 (NEK3, Homo sapiens, UniProt P51956) | enzyme activity, inhibitor |  | IC50 | 175 nM |
| CC(C)[C@@H](CN1CCc2ccccc2C1)NC(=O)c1cccc(-c2cccnc2)c1 | Mu-type opioid receptor (Oprm1, Mus musculus, UniProt P42866) | ligand displacement, radioligand |  | Ki | 39500 nM |
| Cc1c(-c2ccc(N3CCc4cccc(C(=O)Nc5nc6ccccc6s5)c4C3)nc2C(=O)NCCOCCOCCOCCNc2cccc3c2C(=O)N(C2CCC(=O)NC2=O)C3=O)cnn1CC12CC3CC(CC(C3)C1)C2 (centres unmarked) | BCL2L1 | ligand displacement, AlphaScreen |  | Ki | 0.15 nM |
| CC1(C)CCC(c2ccc(Cl)cc2)=C(CN2CCN(c3ccc(C(=O)NS(=O)(=O)c4ccc(N[C@H](CCNCCOCCOCCOCCNc5cccc6c5C(=O)N(C5CCC(=O)NC5=O)C6=O)CSc5ccccc5)c(S(=O)(=O)C(F)(F)F)c4)cc3)CC2)C1 (some centres unmarked) | BCL2L1 | ligand displacement, AlphaScreen |  | Ki | 0.27 nM |
| Cc1ncsc1-c1ccc([C@H](C)NC(=O)[C@@H]2C[C@@H](O)CN2C(=O)[C@@H](NC(=O)CCCCCC(=O)N2CCN(CC[C@H](CSc3ccccc3)Nc3ccc(S(=O)(=O)NC(=O)c4ccc(N5CCN(CC6=C(c7ccc(Cl)cc7)CCC(C)(C)C6)CC5)cc4)cc3S(=O)(=O)C(F)(F)F)CC2)C(C)(C)C)cc1 | BCL2L1 | ligand displacement, AlphaScreen |  | Ki | 1.46 nM |
| C[C@]12C=CC(=O)N[C@@H]1CC[C@@H]1[C@@H]2CC[C@]2(C)[C@@H](C(=O)Nc3cc(C(F)(F)F)ccc3C(F)(F)F)CC[C@@H]12 | 3-oxo-5-alpha-steroid 4-dehydrogenase 1 (SRD5A1, Homo sapiens, UniProt P18405) | enzyme activity in cells, inhibitor |  | IC50 | 16 nM |
| COC(=O)c1ccc(NC(=O)c2sc3nc(C)cc(C)c3c2N)cc1 | Adenosine receptor A2a (ADORA2A, Homo sapiens, UniProt P29274) | ligand displacement, radioligand |  | Ki | 3310 nM |
| CCNC(=O)c1nc(N2CCc3cccc(C(=O)Nc4nc5ccccc5s4)c3C2)ccc1-c1cnn(CC23CC4CC(CC(C4)C2)C3)c1C | BCL2L1 | ligand displacement, AlphaScreen |  | Ki | 1.32 nM |
| Cc1ccccc1NC(=O)CSc1nc2ccccc2cc1C=Nn1c(S)nnc1-c1ccccc1 | PPO3 | enzyme activity, inhibitor |  | IC50 | > 50000 nM |
